Laboratory results: ChEMBL document CHEMBL4130564, “Indolylalkyltriphenylphosphonium Analogues Are Membrane-Depolarizing Mycobactericidal Agents” (ACS Med Chem Lett, 2017)
pIC50: −log10 of the molar value. Activity calls are given as the source filed them. The calls are words filed in the database; no cut-off is given here.

Key:
[1] = tested on: Mycobacterium tuberculosis; experiment: Antibacterial activity against Mycobacterium bovis BCG ATCC 35734 after 5 days by broth dilution method; assay type: functional; details: BCG str. ATCC 35743, 120 h
Procedure, shortened: (§1)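 Broth dilution; growth read by turbidity; MIC50 and MIC90 are the concentrations reducing growth by 50% and 90% relative to untreated controls; average of two or more separate determinations.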

Lipid bilayer [2] = experiment: Binding affinity to DMPG vesicles assessed as change in enthalpy at 2 mM by differential scanning calorimetric analysis (reference value: -20.63 kJ/mol)
Procedure, shortened: (§2)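 Compound-loaded vesicles of negatively charged dimyristoylphosphatidylglycerol, used as a bacterial membrane surrogate, were scanned by differential scanning calorimetry. The gel-to-liquid melting endotherm was read for melting temperature (Tm) and calorimetric enthalpy (ΔH).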

Lipid bilayer [3] = experiment: Binding affinity to DMPG vesicles assessed as melting transition temperature by differential scanning calorimetric analysis (reference value: 21.09 to 23.28 degC)
[4] = tested on: Mycobacterium tuberculosis; experiment: Bactericidal activity against Mycobacterium bovis BCG ATCC 35734 assessed as suppression of reductive capacity by measuring decrease in formazan formation after 0.5 to 1 hr by MTT reduction assay; assay type: functional, organism-based; details: BCG str. ATCC 35743
Procedure, shortened: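 BCG cultures exposed to 0.2–100 μM for 30 min and 1 h, then MTT added; formazan production read at 595 nm against drug-free basal absorbance; CCCP 100 μM reference; representative of two independent experiments.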

Vero C1008 = experiment: Cytotoxicity against African green monkey Vero E6 cells assessed as reduction in cell viability after 48 hrs by cell titre 96 aqueous one solution-based assay; details: Chlorocebus sabaeus, Vero C1008, 48 h
Procedure, shortened: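 Vero cell viability was compared with untreated control cells. IC50 was taken as the concentration giving 50% loss of viability, averaged over two or more separate determinations.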

[5] = tested on: Mycobacterium tuberculosis; experiment: Bactericidal activity against Mycobacterium bovis BCG ATCC 35734 assessed as reduction in membrane potential by measuring red to green fluorescent ratio at 24 uM measured after 1 to 5 days by DiOC2-dye based fluorescence assay; assay type: functional, organism-based; details: BCG str. ATCC 35743
Procedure, shortened: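 Membrane potential in treated BCG cultures tracked as DiOC2 red/green fluorescence ratio over extended exposure of 1, 3 and 5 days.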

Lipid bilayer [6] = experiment: Binding affinity to DMPG vesicles assessed as increase in melting transition temperature by differential scanning calorimetric analysis; procedure, shortened: as §2
[7] = tested on: Mycobacterium tuberculosis; experiment: Antibacterial activity against Mycobacterium tuberculosis H37Rv ATCC 27294 after 7 days by broth dilution method; assay type: functional; details: H37Rv ATCC 27294, 168 h; procedure, shortened: as §1
[8] = tested on: Mycobacterium tuberculosis; experiment: Bactericidal activity against Mycobacterium bovis BCG ATCC 35734 assessed as increase in propidium iodide uptake at 6 uM after 1 to 5 days by flow cytometry; assay type: functional, organism-based; details: BCG str. ATCC 35743
[9] = tested on: Mycobacterium tuberculosis; experiment: Bactericidal activity Mycobacterium bovis BCG ATCC 35734 assesses as cell death at 15 times MIC90 after 1 hr in presence of methylene blue; assay type: functional, organism-based; details: BCG str. ATCC 35743
[10] = tested on: Mycobacterium tuberculosis; experiment: Bactericidal activity against Mycobacterium bovis BCG ATCC 35734 assessed as reduction in oxygen consumption at 10 times MIC90 after 1 hr by methylene blue-based assay; assay type: functional, organism-based; details: BCG str. ATCC 35743
[11] = tested on: Mycobacterium tuberculosis; experiment: Bactericidal activity against Mycobacterium bovis BCG ATCC 35734 assessed as reduction in colony forming units after 5 days; assay type: functional, BCG str. ATCC 35743; details: for MBC: Mycobacterium tuberculosis, BCG ATCC 35734, 120 h, read-out: MBC99.9
[12] = tested on: Mycobacterium tuberculosis; experiment: Bactericidal activity against Mycobacterium bovis BCG ATCC 35734 assessed as reduction in colony forming units at 6 uM after 1 to 5 days by time kill assay; assay type: functional, organism-based; details: BCG str. ATCC 35743
[13] = tested on: Mycobacterium tuberculosis; experiment: Bactericidal activity against Mycobacterium bovis BCG ATCC 35734 assessed as reduction in membrane potential by measuring red to green fluorescent ratio at 24 uM measured at 20 mins to 3 hrs by DiOC2-dye based fluorescence assay; assay type: functional, organism-based; details: BCG str. ATCC 35743
[14] = tested on: Mycobacterium tuberculosis; experiment: Bactericidal activity against Mycobacterium bovis BCG ATCC 35734 assessed as reduction in oxygen consumption at 15 times MIC90 after 1 hr by methylene blue-based assay; assay type: functional, organism-based; details: BCG str. ATCC 35743
[15] = tested on: Mycobacterium tuberculosis; experiment: Bactericidal activity against Mycobacterium bovis BCG ATCC 35734 assessed as cell elongation at 24 uM after 1 to 5 days by acid-fast staining-based light microscopy; assay type: functional, organism-based; details: BCG str. ATCC 35743
[16] = tested on: Mycobacterium tuberculosis; experiment: Bactericidal activity against Mycobacterium bovis BCG ATCC 35734 assessed as reduction in oxygen consumption at 5 times MIC90 after 1 hr by methylene blue-based assay; assay type: functional, organism-based; details: BCG str. ATCC 35743
[17] = Hemolytic activity against human RBC after 1 hr; assay type: ADME, cell-based, Erythrocyte; details: human red blood cells (erythrocytes)
Procedure, shortened: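 Human red blood cells were exposed to compound, and lysis was scaled against Triton X-100 (2% v/v), taken as 100% hemolysis. HC50 was the concentration lysing 50% of cells, averaged over two or more separate determinations.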

SMILES: O=[N+]([O-])c1ccc2ccn(CCC[P+](c3ccccc3)(c3ccccc3)c3ccccc3)c2c1
- MIC50 [1]: 7 µM
- MIC90 [1]: 13 µM

SMILES: COc1cccc2c1ccn2CCC[P+](c1ccccc1)(c1ccccc1)c1ccccc1
- MIC50 [1]: 6 µM
- MIC90 [1]: 11 µM

SMILES: CCC[P+](c1ccccc1)(c1ccccc1)c1ccccc1
- MIC50 [1]: > 50 µM
- MIC90 [1]: > 50 µM
- deltaH (Lipid bilayer [2]): -2.74 kcal/mol
- Tm (Lipid bilayer [3]): 21.1 to 23.2 °C

SMILES: COc1cccc2c1ccn2CCCCC[P+](c1ccccc1)(c1ccccc1)c1ccccc1
- MIC50 [1]: 3 µM
- MIC90 [1]: 5 µM

SMILES: O=[N+]([O-])c1cccc2c1ccn2CCCCC[P+](c1ccccc1)(c1ccccc1)c1ccccc1.[I-]
- Activity [4]: Dose-dependent effect
- pIC50 (Vero C1008): 4.44
- Activity [5]: Active
- MIC50 [1]: 2 µM
- MIC90 [1]: 3 µM
- ΔTm (Lipid bilayer [6]): 1 °C
- MIC50 [7]: 4 µM
- MIC90 [7]: 6 µM
- Activity [8]: Active
- Activity [9]: Toxic
- Activity [10]: Active
- MBC99 [11]: 3 µM
- MBC [11]: 6 µM
- Activity [12]: Active
- Activity [13]: Active
- Activity [14]: Active
- Activity [15]: Active
- Activity [16]: inactive
- HC50 at 1 h [17]: 196 µM

SMILES: O=[N+]([O-])c1cccc2c1ccn2CCC[P+](c1ccccc1)(c1ccccc1)c1ccccc1.[I-]
- pIC50 (Vero C1008): < 4.00
- MIC50 [1]: 5 µM
- MIC90 [1]: 9 µM
- MIC50 [7]: 22 µM
- MIC90 [7]: 45 µM
- MBC99 [11]: 25 µM
- MBC [11]: 50 µM
- HC50 at 1 h [17]: 230 µM

SMILES: CCCn1ccc2cc(F)ccc21
- MIC50 [1]: > 50 µM
- MIC90 [1]: > 50 µM
- deltaH (Lipid bilayer [2]): -4.77 kcal/mol
- Tm (Lipid bilayer [3]): 20.1 °C

SMILES: O=[N+]([O-])c1cccc2ccn(CCC[P+](c3ccccc3)(c3ccccc3)c3ccccc3)c12
- MIC50 [1]: 2 µM
- MIC90 [1]: 4 µM

SMILES: COc1cccc2ccn(CCC[P+](c3ccccc3)(c3ccccc3)c3ccccc3)c12.[I-]
- pIC50 (Vero C1008): 4.47
- MIC50 [1]: 4 µM
- MIC90 [1]: 6 µM
- MIC50 [7]: 6 µM
- MIC90 [7]: 20 µM
- MBC99 [11]: 13 µM
- MBC [11]: 25 µM
- HC50 at 1 h [17]: > 300 µM

SMILES: Fc1cccc2ccn(CCCCC[P+](c3ccccc3)(c3ccccc3)c3ccccc3)c12
- MIC50 [1]: 3 µM
- MIC90 [1]: 6 µM

SMILES: COc1ccc2ccn(CCCCC[P+](c3ccccc3)(c3ccccc3)c3ccccc3)c2c1
- MIC50 [1]: 4 µM
- MIC90 [1]: 8 µM

SMILES: Fc1cccc2ccn(CCC[P+](c3ccccc3)(c3ccccc3)c3ccccc3)c12
- MIC50 [1]: 5 µM
- MIC90 [1]: 12 µM

SMILES: O=[N+]([O-])c1ccc2ccn(CCCCC[P+](c3ccccc3)(c3ccccc3)c3ccccc3)c2c1
- MIC50 [1]: 3 µM
- MIC90 [1]: 4 µM

SMILES: CCCCC[P+](c1ccccc1)(c1ccccc1)c1ccccc1
- Activity [4]: inactive
- MIC50 [1]: 28 µM
- MIC90 [1]: > 50 µM
- Activity [13]: inactive

SMILES: O=[N+]([O-])c1ccc2c(ccn2CCC[P+](c2ccccc2)(c2ccccc2)c2ccccc2)c1
- MIC50 [1]: 9 µM
- MIC90 [1]: 12 µM

SMILES: CCCCCn1ccc2cccc(OC)c21
- Activity [4]: inactive
- MIC50 [1]: > 50 µM
- MIC90 [1]: > 50 µM
- Activity [13]: inactive

SMILES: c1ccc([P+](CCCCCn2ccc3ccccc32)(c2ccccc2)c2ccccc2)cc1
- MIC50 [1]: 4.3 µM
- MIC90 [1]: 6.3 µM
